# Results from ChEMBL document CHEMBL4689842, “EUbOPEN Chemogenomics Library wave 1” (2021).
# Tested on: HEK-293T
# Test: Multiplex assay against HEK293T;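 on Population Tubulin-Different-Phenotype (%): share of the cells with healthy nuclei that show this phenotype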
# Assay type: toxicity, cell-based
# Settings: human
# Procedure, shortened: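 Live cells were stained at seeding with Hoechst33342, BioTracker Green Microtubule Cytoskeleton Dye, MitoTracker Red and Annexin V Alexa Fluor 680. Following compound addition, they were imaged on a CQ1 microscope at 37°C and 5% CO2 and gated by CellPathfinder machine learning into Hoechst high-intensity objects or normal cells, with normal cells split into healthy, pyknosed or fragmented nuclei and pyknosed cells into mitotic or apoptotic. Tubulin, mitochondrial-mass and membrane-permeability phenotypes are per cents of healthy-nucleus cells.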
# [1] = 12 h, 1 µM, compound concentration 1 uM, replicate 1
# [2] = 12 h, 1 µM, compound concentration 1 uM, replicate 2
# [3] = 12 h, 10 µM, compound concentration 10 uM, replicate 1
# [4] = 12 h, 10 µM, compound concentration 10 uM, replicate 2
# [5] = 24 h, 1 µM, compound concentration 1 uM, replicate 1
# [6] = 24 h, 1 µM, compound concentration 1 uM, replicate 2
# [7] = 24 h, 10 µM, compound concentration 10 uM, replicate 1
# [8] = 24 h, 10 µM, compound concentration 10 uM, replicate 2
# [9] = 48 h, 1 µM, compound concentration 1 uM, replicate 1
# [10] = 48 h, 1 µM, compound concentration 1 uM, replicate 2
# [11] = 48 h, 10 µM, compound concentration 10 uM, replicate 1
# [12] = 48 h, 10 µM, compound concentration 10 uM, replicate 2
compound,measurement,setting,value
Oc1cccc(-c2nc(N3CCOCC3)c3oc4ncccc4c3n2)c1 [PI-103],Population Apoptotic (%),[1],58%
same,Population Fragmented Nuclei (%),[1],6%
same,Population Healthy Nuclei (%),[1],16%
same,Population Hoechst High Intensity Objects (%),[1],21%
same,Population Membrane Permeable-Phenotype (%),[1],2%
same,Population Mitochondria Different-Phenotype (%),[1],85%
same,Population Mitotic Cells (%),[1],41%
same,Population Normal (%),[1],78%
same,Population Pyknosed Nuclei (%),[1],77%
same,Population Tubulin-Different-Phenotype (%),[1],82%
same,Total Cell Count,[1],269
same,Population Apoptotic (%),[2],51%
same,Population Fragmented Nuclei (%),[2],10%
same,Population Healthy Nuclei (%),[2],13%
same,Population Hoechst High Intensity Objects (%),[2],14%
same,Population Membrane Permeable-Phenotype (%),[2],10%
same,Population Mitochondria Different-Phenotype (%),[2],68%
same,Population Mitotic Cells (%),[2],48%
same,Population Normal (%),[2],85%
same,Population Pyknosed Nuclei (%),[2],76%
same,Population Tubulin-Different-Phenotype (%),[2],63%
same,Total Cell Count,[2],161
same,Population Apoptotic (%),[3],72%
same,Population Fragmented Nuclei (%),[3],14%
same,Population Healthy Nuclei (%),[3],8%
same,Population Hoechst High Intensity Objects (%),[3],18%
same,Population Membrane Permeable-Phenotype (%),[3],11%
same,Population Mitochondria Different-Phenotype (%),[3],94%
same,Population Mitotic Cells (%),[3],27%
same,Population Normal (%),[3],81%
same,Population Pyknosed Nuclei (%),[3],77%
same,Population Tubulin-Different-Phenotype (%),[3],94%
same,Total Cell Count,[3],269
same,Population Apoptotic (%),[4],64%
same,Population Fragmented Nuclei (%),[4],7%
same,Population Healthy Nuclei (%),[4],6%
same,Population Hoechst High Intensity Objects (%),[4],6%
same,Population Membrane Permeable-Phenotype (%),[4],27%
same,Population Mitochondria Different-Phenotype (%),[4],54%
same,Population Mitotic Cells (%),[4],35%
same,Population Normal (%),[4],93%
same,Population Pyknosed Nuclei (%),[4],85%
same,Population Tubulin-Different-Phenotype (%),[4],72%
same,Total Cell Count,[4],172
same,Population Apoptotic (%),[5],47%
same,Population Fragmented Nuclei (%),[5],13%
same,Population Healthy Nuclei (%),[5],10%
same,Population Hoechst High Intensity Objects (%),[5],22%
same,Population Mitochondria Different-Phenotype (%),[5],78%
same,Population Mitotic Cells (%),[5],52%
same,Population Normal (%),[5],77%
same,Population Pyknosed Nuclei (%),[5],76%
same,Population Tubulin-Different-Phenotype (%),[5],86%
same,Total Cell Count,[5],293
same,Population Apoptotic (%),[6],53%
same,Population Fragmented Nuclei (%),[6],9%
same,Population Healthy Nuclei (%),[6],26%
same,Population Hoechst High Intensity Objects (%),[6],15%
same,Population Membrane Permeable-Phenotype (%),[6],13%
same,Population Mitochondria Different-Phenotype (%),[6],59%
same,Population Mitotic Cells (%),[6],46%
same,Population Normal (%),[6],84%
same,Population Pyknosed Nuclei (%),[6],64%
same,Population Tubulin-Different-Phenotype (%),[6],64%
same,Total Cell Count,[6],168
same,Population Apoptotic (%),[7],63%
same,Population Fragmented Nuclei (%),[7],18%
same,Population Healthy Nuclei (%),[7],8%
same,Population Hoechst High Intensity Objects (%),[7],17%
same,Population Membrane Permeable-Phenotype (%),[7],10%
same,Population Mitochondria Different-Phenotype (%),[7],100%
same,Population Mitotic Cells (%),[7],36%
same,Population Normal (%),[7],82%
same,Population Pyknosed Nuclei (%),[7],73%
same,Population Tubulin-Different-Phenotype (%),[7],90%
same,Total Cell Count,[7],291
same,Population Apoptotic (%),[8],65%
same,Population Fragmented Nuclei (%),[8],11%
same,Population Healthy Nuclei (%),[8],11%
same,Population Hoechst High Intensity Objects (%),[8],16%
same,Population Membrane Permeable-Phenotype (%),[8],23%
same,Population Mitochondria Different-Phenotype (%),[8],70%
same,Population Mitotic Cells (%),[8],34%
same,Population Normal (%),[8],83%
same,Population Pyknosed Nuclei (%),[8],76%
same,Population Tubulin-Different-Phenotype (%),[8],88%
same,Total Cell Count,[8],175
same,Population Apoptotic (%),[9],56%
same,Population Fragmented Nuclei (%),[9],23%
same,Population Healthy Nuclei (%),[9],4%
same,Population Hoechst High Intensity Objects (%),[9],22%
same,Population Membrane Permeable-Phenotype (%),[9],9%
same,Population Mitochondria Different-Phenotype (%),[9],72%
same,Population Mitotic Cells (%),[9],43%
same,Population Normal (%),[9],77%
same,Population Pyknosed Nuclei (%),[9],71%
same,Population Tubulin-Different-Phenotype (%),[9],63%
same,Total Cell Count,[9],297
same,Population Apoptotic (%),[10],50%
same,Population Fragmented Nuclei (%),[10],12%
same,Population Healthy Nuclei (%),[10],55%
same,Population Hoechst High Intensity Objects (%),[10],14%
same,Population Membrane Permeable-Phenotype (%),[10],7%
same,Population Mitochondria Different-Phenotype (%),[10],63%
same,Population Mitotic Cells (%),[10],50%
same,Population Normal (%),[10],85%
same,Population Pyknosed Nuclei (%),[10],31%
same,Population Tubulin-Different-Phenotype (%),[10],88%
same,Total Cell Count,[10],185
same,Population Apoptotic (%),[11],55%
same,Population Fragmented Nuclei (%),[11],29%
same,Population Healthy Nuclei (%),[11],7%
same,Population Hoechst High Intensity Objects (%),[11],17%
same,Population Membrane Permeable-Phenotype (%),[11],0%
same,Population Mitochondria Different-Phenotype (%),[11],94%
same,Population Mitotic Cells (%),[11],44%
same,Population Normal (%),[11],82%
same,Population Pyknosed Nuclei (%),[11],63%
same,Population Tubulin-Different-Phenotype (%),[11],84%
same,Total Cell Count,[11],307
same,Population Apoptotic (%),[12],78%
same,Population Fragmented Nuclei (%),[12],10%
same,Population Healthy Nuclei (%),[12],18%
same,Population Hoechst High Intensity Objects (%),[12],22%
same,Population Membrane Permeable-Phenotype (%),[12],8%
same,Population Mitochondria Different-Phenotype (%),[12],80%
same,Population Mitotic Cells (%),[12],21%
same,Population Normal (%),[12],77%
same,Population Pyknosed Nuclei (%),[12],71%
same,Population Tubulin-Different-Phenotype (%),[12],88%
same,Total Cell Count,[12],177
